This note sets out measurements from ChEMBL document CHEMBL1143603, “Identification and characterization of novel benzil (diphenylethane-1,2-dione) analogues as inhibitors of mammalian carboxylesterases” (J Med Chem, 2005).

One may read the Ki as a dissociation constant, usually derived from enzyme kinetics or from competition with a known ligand.

One assay deals with Cholinesterase (Homo sapiens, UniProt P06276). The assay can be described thus: Inhibition constant against human Butyrylcholinesterase (hBuChE) using butyrylthiocholine (BuTCh) as substrate.
Sequence of Cholinesterase (P06276 whole entry): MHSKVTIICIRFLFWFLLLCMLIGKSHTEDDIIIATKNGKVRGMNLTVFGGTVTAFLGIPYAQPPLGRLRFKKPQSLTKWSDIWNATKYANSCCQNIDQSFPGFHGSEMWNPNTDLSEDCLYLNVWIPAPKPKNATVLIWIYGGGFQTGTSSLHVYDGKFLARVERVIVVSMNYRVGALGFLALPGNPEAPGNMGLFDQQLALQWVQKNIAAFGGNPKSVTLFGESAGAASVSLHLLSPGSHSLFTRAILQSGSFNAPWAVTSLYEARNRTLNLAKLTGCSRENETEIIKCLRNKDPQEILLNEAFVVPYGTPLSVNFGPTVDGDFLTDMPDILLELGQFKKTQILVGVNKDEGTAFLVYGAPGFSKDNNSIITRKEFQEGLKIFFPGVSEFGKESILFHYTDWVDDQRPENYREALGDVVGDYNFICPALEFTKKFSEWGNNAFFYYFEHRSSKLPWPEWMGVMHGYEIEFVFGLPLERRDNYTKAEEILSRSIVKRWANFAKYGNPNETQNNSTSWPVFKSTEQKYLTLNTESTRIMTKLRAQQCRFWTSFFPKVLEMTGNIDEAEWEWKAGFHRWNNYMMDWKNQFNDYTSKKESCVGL
Assay [1] has as its target T1, Liver carboxylesterase 1 (Oryctolagus cuniculus, UniProt P12337).
T1 sequence (P12337 whole entry): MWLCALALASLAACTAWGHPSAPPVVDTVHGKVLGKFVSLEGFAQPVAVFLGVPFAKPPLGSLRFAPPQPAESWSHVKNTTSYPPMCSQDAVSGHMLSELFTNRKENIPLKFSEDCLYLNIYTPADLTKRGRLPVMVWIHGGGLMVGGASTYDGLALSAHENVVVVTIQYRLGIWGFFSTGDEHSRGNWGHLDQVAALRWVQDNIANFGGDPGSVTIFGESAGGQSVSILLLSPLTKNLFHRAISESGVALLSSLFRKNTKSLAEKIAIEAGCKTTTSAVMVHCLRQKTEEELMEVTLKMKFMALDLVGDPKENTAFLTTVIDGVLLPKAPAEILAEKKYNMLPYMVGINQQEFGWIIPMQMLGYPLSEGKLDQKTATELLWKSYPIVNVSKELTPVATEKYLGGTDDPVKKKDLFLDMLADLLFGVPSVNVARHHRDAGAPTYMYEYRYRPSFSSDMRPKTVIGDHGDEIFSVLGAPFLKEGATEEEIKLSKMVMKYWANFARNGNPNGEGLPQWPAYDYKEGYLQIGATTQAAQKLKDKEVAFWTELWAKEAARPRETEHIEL
The assay can be described thus: Inhibition constant against rabbit liver carboxylesterase (rCE) using nitrophenyl acetate (o-NPA) as substrate. The essentials: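 Pure rCE prepared per earlier work. Spectrophotometric multiwell assay with 3mM o-NPA. Inhibitor and substrate were dispensed first, then enzyme was added. A420 was read every 15 s for 5 min and compared with no-inhibitor wells. Inhibitor range started at 1 pM. Duplicates, with 50 µM BNPP and DMSO/no-enzyme controls. Ki came from a partially competitive inhibition equation fit.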

Assay [2] addresses T2, Liver carboxylesterase 1 (Homo sapiens, UniProt P23141).
T2 sequence (P23141 whole entry): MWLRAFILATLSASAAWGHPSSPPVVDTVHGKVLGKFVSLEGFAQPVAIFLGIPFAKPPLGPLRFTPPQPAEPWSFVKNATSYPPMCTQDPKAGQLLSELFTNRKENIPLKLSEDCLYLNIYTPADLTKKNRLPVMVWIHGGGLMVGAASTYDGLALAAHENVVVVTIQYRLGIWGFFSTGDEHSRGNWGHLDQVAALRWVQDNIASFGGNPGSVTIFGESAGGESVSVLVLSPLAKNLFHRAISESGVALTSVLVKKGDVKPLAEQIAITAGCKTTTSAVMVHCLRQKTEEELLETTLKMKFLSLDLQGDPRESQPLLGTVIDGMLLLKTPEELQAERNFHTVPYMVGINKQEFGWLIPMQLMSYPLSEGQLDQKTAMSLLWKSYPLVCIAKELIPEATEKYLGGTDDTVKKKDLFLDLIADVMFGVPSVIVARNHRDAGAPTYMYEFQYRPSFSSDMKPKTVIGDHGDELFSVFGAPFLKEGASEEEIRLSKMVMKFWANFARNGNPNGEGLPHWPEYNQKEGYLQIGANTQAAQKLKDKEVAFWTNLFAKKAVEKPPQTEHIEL
The assay can be described thus: Inhibition constant against human liver carboxylesterase 1 (hCE1) using nitrophenyl acetate (o-NPA) as substrate.

A further assay addresses Acetylcholinesterase (Homo sapiens, UniProt P22303). The experiment in a line: Inhibition constant against human Acetylcholinesterase (hAcChE) using acetylthiocholine (AcTCh) as substrate.
In another assay the target is T3, Cocaine esterase (Homo sapiens, UniProt O00748).
T3 sequence (O00748 whole entry): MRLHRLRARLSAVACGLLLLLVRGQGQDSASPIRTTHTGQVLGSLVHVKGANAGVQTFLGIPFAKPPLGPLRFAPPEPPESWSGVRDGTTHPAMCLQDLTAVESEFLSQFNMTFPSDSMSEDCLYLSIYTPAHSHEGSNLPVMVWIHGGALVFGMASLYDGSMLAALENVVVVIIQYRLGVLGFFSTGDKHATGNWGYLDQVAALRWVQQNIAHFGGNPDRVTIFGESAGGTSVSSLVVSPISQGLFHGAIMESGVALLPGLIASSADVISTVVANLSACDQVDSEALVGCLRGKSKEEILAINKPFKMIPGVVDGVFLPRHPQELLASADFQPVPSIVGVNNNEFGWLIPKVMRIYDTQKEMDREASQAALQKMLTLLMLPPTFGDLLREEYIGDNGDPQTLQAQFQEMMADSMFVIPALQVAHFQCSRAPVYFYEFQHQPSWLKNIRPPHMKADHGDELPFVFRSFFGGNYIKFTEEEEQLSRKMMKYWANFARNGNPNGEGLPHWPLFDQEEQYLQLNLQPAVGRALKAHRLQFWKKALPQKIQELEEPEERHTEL
The experiment in a line: Inhibition constant against human intestinal carboxylesterase 2 (hiCE) using nitrophenyl acetate (o-NPA) as substrate.

Sequence of Acetylcholinesterase (P22303 whole entry): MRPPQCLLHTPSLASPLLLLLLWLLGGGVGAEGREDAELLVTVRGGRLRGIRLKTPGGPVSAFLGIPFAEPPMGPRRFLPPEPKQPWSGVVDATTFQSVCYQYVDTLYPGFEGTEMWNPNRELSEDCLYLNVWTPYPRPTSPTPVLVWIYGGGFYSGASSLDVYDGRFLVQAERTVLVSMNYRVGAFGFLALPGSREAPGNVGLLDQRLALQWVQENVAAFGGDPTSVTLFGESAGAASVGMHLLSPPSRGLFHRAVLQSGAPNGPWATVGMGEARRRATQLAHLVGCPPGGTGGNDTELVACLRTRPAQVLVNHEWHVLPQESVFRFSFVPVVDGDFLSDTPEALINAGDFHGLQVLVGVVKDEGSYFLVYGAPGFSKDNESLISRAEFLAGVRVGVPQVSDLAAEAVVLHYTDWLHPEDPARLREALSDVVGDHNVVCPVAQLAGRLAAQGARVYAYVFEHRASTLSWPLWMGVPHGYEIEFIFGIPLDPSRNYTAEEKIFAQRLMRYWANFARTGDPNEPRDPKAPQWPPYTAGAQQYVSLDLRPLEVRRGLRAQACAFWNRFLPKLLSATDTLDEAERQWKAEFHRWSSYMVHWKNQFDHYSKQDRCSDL

Consider `O=C1CCCCC1=O`, for which the Ki on Cholinesterase, on Liver carboxylesterase 1 [1], at Liver carboxylesterase 1 [2], on Acetylcholinesterase and at Cocaine esterase was > 100 µM each time.

As to `[O-][S+](Cc1ccccc1)Cc1ccccc1`, the Ki on Cholinesterase, at Liver carboxylesterase 1 [1], on Liver carboxylesterase 1 [2], at Acetylcholinesterase and at Cocaine esterase was > 100 µM throughout.

As for `CC1CCCC(=O)C1=O` (centres undefined), the Ki on Cholinesterase, on Liver carboxylesterase 1 [1], on Liver carboxylesterase 1 [2], on Acetylcholinesterase and at Cocaine esterase was > 100 µM in each case.

For `CC(=O)CC(C)=O`, the Ki at Cholinesterase, on Liver carboxylesterase 1 [1], at Liver carboxylesterase 1 [2], on Acetylcholinesterase and at Cocaine esterase was > 100 µM in each case.

Regarding `CN(C)c1ccc(C(=O)C(=O)c2ccc(N(C)C)cc2)cc1`, at Liver carboxylesterase 1 [1], the Ki was 2.15 µM.

For `CC1C(=O)CCCC1=O`, the Ki at Cholinesterase, on Liver carboxylesterase 1 [1], at Liver carboxylesterase 1 [2], at Acetylcholinesterase and on Cocaine esterase was > 100 µM throughout.

With `CC1CC(C)(C)CC(=O)C1=O` (centres undefined), the Ki at Cholinesterase, at Liver carboxylesterase 1 [1], at Liver carboxylesterase 1 [2], at Acetylcholinesterase and at Cocaine esterase was > 100 µM throughout.

Turning to `CC(=O)C(=O)c1ccccc1`, the Ki on Cholinesterase is > 100 µM; at Liver carboxylesterase 1 [1], 4.93 µM; on Liver carboxylesterase 1 [2], 5.27 µM; at Acetylcholinesterase it was > 100 µM.

For the compound `CN(C)c1ccc(C(O)C(=O)c2ccccc2)cc1` (centres undefined), the Ki on Cholinesterase, at Liver carboxylesterase 1 [1], at Liver carboxylesterase 1 [2], on Acetylcholinesterase and at Cocaine esterase was > 100 µM in each case.

Turning to `O=C(O)c1ccc(C(=O)c2ccccc2)cc1`, the Ki on Cholinesterase, on Liver carboxylesterase 1 [1], at Liver carboxylesterase 1 [2], at Acetylcholinesterase and on Cocaine esterase was > 100 µM in each case.

Take `CC1NC(=O)C(=O)OC1C` (centres undefined): the Ki at Cholinesterase, at Liver carboxylesterase 1 [1], on Liver carboxylesterase 1 [2], at Acetylcholinesterase and at Cocaine esterase was > 100 µM throughout.

With `CC1C(=O)CCC1=O`, the Ki on Cholinesterase, at Liver carboxylesterase 1 [1], on Liver carboxylesterase 1 [2], at Acetylcholinesterase and on Cocaine esterase was > 100 µM each time.

For the compound `CC(=O)CCC(=O)c1ccccc1`, the Ki at Cholinesterase, on Liver carboxylesterase 1 [1], on Liver carboxylesterase 1 [2], on Acetylcholinesterase and at Cocaine esterase was > 100 µM in each case.

In the case of `O=C1CCCC(=O)C1`, the Ki on Cholinesterase, at Liver carboxylesterase 1 [1], at Liver carboxylesterase 1 [2], at Acetylcholinesterase and on Cocaine esterase was > 100 µM throughout.

Take `CCCCC(=O)C(C)=O`: the Ki on Cholinesterase was > 100 µM; on Liver carboxylesterase 1 [1], > 100 µM; at Liver carboxylesterase 1 [2], 16.9 µM; at Acetylcholinesterase, > 100 µM; on Cocaine esterase, > 100 µM.

Take `O=C1C(=O)C(Cl)=C(Cl)C(Cl)=C1Cl`: the Ki on Cholinesterase amounted to 3.2 µM; on Liver carboxylesterase 1 [1] it was 1.03 µM; on Liver carboxylesterase 1 [2] it was 5.44 µM; at Acetylcholinesterase, 1.67 µM; at Cocaine esterase it was 0.875 µM.

In the case of `COC(OC)(C(=O)c1ccccc1)c1ccccc1`, the inhibition constant Ki on Cholinesterase was > 100 µM; at Liver carboxylesterase 1 [1] it was > 100 µM; on Liver carboxylesterase 1 [2] it was 15.3 µM; on Acetylcholinesterase it was > 100 µM; at Cocaine esterase, > 100 µM.

Consider `O=S(=O)(Cc1ccccc1)Cc1ccccc1`, for which the Ki on Cholinesterase, at Liver carboxylesterase 1 [1], on Liver carboxylesterase 1 [2], on Acetylcholinesterase and at Cocaine esterase was > 100 µM throughout.

Turning to `CC(C)(C)C1=CC(=O)C(=O)C(C(C)(C)C)=C1`, the Ki was > 100 µM at Cholinesterase; 0.736 µM at Liver carboxylesterase 1 [1]; 0.0886 µM at Liver carboxylesterase 1 [2]; > 100 µM on Acetylcholinesterase; 1.35 µM on Cocaine esterase.

Take `OC(c1ccccc1)C(O)c1ccccc1` (centres undefined): the Ki at Cholinesterase, on Liver carboxylesterase 1 [1], on Liver carboxylesterase 1 [2], on Acetylcholinesterase and at Cocaine esterase was > 100 µM throughout.

As to `COc1ccc(C(=O)C(O)c2ccc(OC)cc2)cc1` (centres undefined), the Ki on Cholinesterase is > 100 µM; at Liver carboxylesterase 1 [1], 13.9 µM; on Liver carboxylesterase 1 [2] it was > 100 µM; at Acetylcholinesterase it was > 100 µM; at Cocaine esterase it was > 100 µM.

Take `CC1CCC(=O)C1=O` (centres undefined): the Ki on Cholinesterase is > 100 µM; on Liver carboxylesterase 1 [1], 15.7 µM; at Liver carboxylesterase 1 [2], > 100 µM; on Acetylcholinesterase, > 100 µM; on Cocaine esterase, > 100 µM.

`Oc1nc2cc(Cl)c(Cl)cc2nc1O` [2,3-DIHYDROXY-6,7-DICHLOROQUINOXALINE]: the Ki at Cholinesterase, at Liver carboxylesterase 1 [1], at Liver carboxylesterase 1 [2], at Acetylcholinesterase and at Cocaine esterase was > 100 µM throughout.

`CCC(=O)C(C)=O` [2,3-PENTANEDIONE]: the Ki on Cholinesterase, on Liver carboxylesterase 1 [1], on Liver carboxylesterase 1 [2], on Acetylcholinesterase and on Cocaine esterase was > 100 µM each time.

For `O=C(c1ccccc1)C(O)c1ccccc1` (centres undefined) [BENZOIN], the Ki on Liver carboxylesterase 1 [1] was > 100 µM.

`O=C(c1ccccc1)c1ccccc1` [BENZOPHENONE]: the inhibition constant Ki at Cholinesterase, at Liver carboxylesterase 1 [1], on Liver carboxylesterase 1 [2] and on Cocaine esterase was > 100 µM throughout.

Take `O=C1C=CC(=O)C=C1` [BENZOQUINONE]: the Ki at Cholinesterase was 2.05 µM; on Liver carboxylesterase 1 [1], > 100 µM; on Liver carboxylesterase 1 [2] it was > 100 µM; on Acetylcholinesterase, 0.955 µM; at Cocaine esterase, > 100 µM.

`O=S(=O)(Cc1ccccc1)c1ccccc1` [BENZYLSULFONYLBENZENE]: the Ki on Cholinesterase, on Liver carboxylesterase 1 [1], at Liver carboxylesterase 1 [2], on Acetylcholinesterase and on Cocaine esterase was > 100 µM in each case.

As for `CC(=O)C(C)=O` [BUTANEDIONE], the Ki on Cholinesterase, on Liver carboxylesterase 1 [1], at Liver carboxylesterase 1 [2], on Acetylcholinesterase and at Cocaine esterase was > 100 µM in each case.

Consider `O=C1C(Cl)=C(Cl)C(=O)C(Cl)=C1Cl` [CHLORANIL], for which the Ki worked out at 0.268 µM at Cholinesterase, 0.0548 µM on Liver carboxylesterase 1 [1], 0.0839 µM on Liver carboxylesterase 1 [2] and 0.163 µM at Acetylcholinesterase.

As to `O=C(CC(=O)c1ccccc1)c1ccccc1` [DIBENZOYLMETHANE], the Ki on Cholinesterase is > 100 µM; at Liver carboxylesterase 1 [1], 3.95 µM; at Liver carboxylesterase 1 [2], 26 µM; at Acetylcholinesterase, > 100 µM; on Cocaine esterase, > 100 µM.
